Series [1] can be described thus: Cytotoxicity against human Raji cells assessed as cell viability at 10 molar ratio. Format: cell-based. The following applies: read-out: Activity. The method, boiled down:
(§1)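 Raji cells (EBV nonproducer type) serve as indicator cells in the TPA-induced EBV-EA activation assay. Sample is dosed as a mol ratio to TPA, with TPA at 32 pmol; ×1000 corresponds to 32 nmol/mL sample. Viability of the indicator cells is reported as a percentage.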

Series [2] deals with Raji. Nature of the series: Inhibition of TPA-induced EBV-early antigen activation in human Raji cells assessed as early antigen induction at 100 molar ratio relative to TPA. The format is cell-based. The settings on record: human gammaherpesvirus 4. The gist of the method:
(§2)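 EBV early antigen induction is measured in Raji cells (virus nonproducer type) stimulated with TPA at 32 pmol. Sample concentration is expressed as mol ratio/TPA; ×1000 equals 32 nmol/mL. EA induction is expressed as a percentage of the positive (TPA-only) value, set as 100%.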

A short description of series [3]: Cytotoxicity against human Raji cells assessed as cell viability at 500 molar ratio. The format is cell-based. The settings on record: read-out: Activity. The method, boiled down:
as §1

The nature of series [4]: Cytotoxicity against human Raji cells assessed as cell viability at 1000 molar ratio. Format: cell-based. The settings on record: read-out: Activity. The method, boiled down:
as §1

Series [5] relates to Raji. Nature of the series: Inhibition of TPA-induced EBV-early antigen activation in human Raji cells assessed as early antigen induction at 1000 molar ratio relative to TPA. The format is cell-based. The following applies: human gammaherpesvirus 4. The method, boiled down:
as §2

Series [6] can be described thus: Cytotoxicity against human Raji cells assessed as cell viability at 100 molar ratio. The format is cell-based. The following applies: read-out: Activity. The method, boiled down: as §1
For series [7], the system named is Raji. Nature of the series: Inhibition of TPA-induced EBV-early antigen activation in human Raji cells assessed as early antigen induction at 500 molar ratio relative to TPA. Format: cell-based. The following applies: human gammaherpesvirus 4. The gist of the method:
as §2

Series [8] has as its system Raji. Nature of the series: Inhibition of TPA-induced EBV-early antigen activation in human Raji cells assessed as early antigen induction at 10 molar ratio relative to TPA. The settings on record: human gammaherpesvirus 4.

Molecules are shown by their SMILES.

These results are taken from ChEMBL document CHEMBL1150156, “Semisynthesis of new sarcophine derivatives with chemopreventive activity” (J Nat Prod, 2002).

With `CC1=C2CC/C(C)=C/CC[C@]3(C)O[C@H]3CC/C(C)=C/[C@@H]2OC1=O` [SARCOPHINE], the viability at 10 molar ratio in series [1] is greater than 80%. Further, the EBV early antigen induction (% of TPA-only control) with Raji [2] amounted to 84%; with Raji [5] it was 19.6%. For the same compound, in series [3], the viability at 500 molar ratio is greater than 80%. Moreover, the viability at 1000 molar ratio in series [4] was found to be 60%. For the same compound, the viability at 100 molar ratio in series [6] is greater than 80%. Further, the EBV early antigen induction (% of TPA control) in the series with Raji [7] was found to be 67.5%. In addition, the EBV early antigen induction relative to TPA with Raji [8] was found to be 100%.
For `C/C1=C\C=C(\C(C)C)[C@@H](O)C/C(C)=C/CC/C(C)=C/CC1`, the viability at 10 molar ratio in series [1] was greater than 80%. Moreover, the EBV early antigen induction (% of TPA-only control) in the series on Raji [2] was determined as 79.1%; with Raji [5], 11.7%. Besides, the viability at 500 molar ratio in series [3] was greater than 80%. The viability at 1000 molar ratio in series [4] worked out at 50%. For the same compound, the viability at 100 molar ratio in series [6] is greater than 80%. Further, the EBV early antigen induction (% of TPA control) in the series on Raji [7] stood at 60.4%. The EBV early antigen induction relative to TPA in the series on Raji [8] was 97.3%.
With `C/C1=C\C=C(\[C@@](C)(O)CO)C[C@H](O)/C(C)=C/CC[C@]2(C)O[C@H]2CC1`, the viability at 10 molar ratio in series [1] is greater than 80%. The EBV early antigen induction (% of TPA-only control) in the series on Raji [2] is 74.6%; in the series on Raji [5], 5.9%. For the same compound, in series [3], the viability at 500 molar ratio was greater than 80%. The viability at 1000 molar ratio in series [4] is 60%. Moreover, in series [6], the viability at 100 molar ratio is greater than 80%. Moreover, the EBV early antigen induction (% of TPA control) in the series with Raji [7] stood at 55.8%. In addition, the EBV early antigen induction relative to TPA in the series with Raji [8] came to 93.8%.
As to `C/C1=C\C=C(\[C@@](C)(O)CO)C[C@@H](O)/C(C)=C/CC[C@]2(C)O[C@H]2CC1`, the viability at 10 molar ratio in series [1] was greater than 80%. The EBV early antigen induction (% of TPA-only control) in the series with Raji [2] was found to be 72.9%; in the series with Raji [5], 5.7%. Also, the viability at 500 molar ratio in series [3] is greater than 80%. Also, in series [4], the viability at 1000 molar ratio turned out to be 60%. Also, in series [6], the viability at 100 molar ratio is greater than 80%. Also, in the series with Raji [7], the EBV early antigen induction (% of TPA control) was determined as 54.2%. Besides, the EBV early antigen induction relative to TPA in the series on Raji [8] was 92.6%.
In the case of `C/C(CO)=C1\CC/C(C)=C/CC[C@]2(C)O[C@H]2CC/C(C)=C/[C@@H]1O`, in series [1], the viability at 10 molar ratio is greater than 80%. For the same compound, the figures for the EBV early antigen induction (% of TPA-only control) in the series on Raji [2] and with Raji [5] were 75.5% and 9.6%, respectively. Moreover, in series [3], the viability at 500 molar ratio was greater than 80%. Further, the viability at 1000 molar ratio in series [4] was 60%. In addition, the viability at 100 molar ratio in series [6] was greater than 80%. The EBV early antigen induction (% of TPA control) with Raji [7] worked out at 57.3%. Further, the EBV early antigen induction relative to TPA in the series on Raji [8] was 94.1%.
Take `C/C1=C\C=C(\[C@@](C)(O)CO)CC/C(C=O)=C/CC[C@]2(C)O[C@H]2CC1`: in series [1], the viability at 10 molar ratio is greater than 80%. The EBV early antigen induction (% of TPA-only control) with Raji [2] came to 71.3%; with Raji [5] it was 3.6%. Also, the viability at 500 molar ratio in series [3] is greater than 80%. Moreover, the viability at 1000 molar ratio in series [4] was 60%. Further, the viability at 100 molar ratio in series [6] is greater than 80%. For the same compound, the EBV early antigen induction (% of TPA control) with Raji [7] turned out to be 52.4%. In the series on Raji [8], the EBV early antigen induction relative to TPA stood at 90.6%.
`C/C1=C\C=C(\[C@@](C)(O)CO)CC(=O)/C(C)=C/CC[C@]2(C)O[C@H]2CC1`: in series [1], the viability at 10 molar ratio was greater than 80%. Moreover, the EBV early antigen induction (% of TPA-only control) with Raji [2] turned out to be 75.1%; with Raji [5] it was 8.3%. The viability at 500 molar ratio in series [3] is greater than 80%. For the same compound, the viability at 1000 molar ratio in series [4] was 60%. For the same compound, the viability at 100 molar ratio in series [6] is greater than 80%. Also, the EBV early antigen induction (% of TPA control) in the series with Raji [7] was 56.7%. For the same compound, in the series with Raji [8], the EBV early antigen induction relative to TPA worked out at 94%.
Turning to `CC1=C2C[C@H](O)/C(C)=C/CC[C@]3(C)O[C@H]3CC/C(C)=C/[C@@H]2OC1=O`, in series [1], the viability at 10 molar ratio was greater than 80%. Further, the EBV early antigen induction (% of TPA-only control) with Raji [2] is 81.3%; with Raji [5] it was 14.2%. Besides, the viability at 500 molar ratio in series [3] was greater than 80%. Besides, the viability at 1000 molar ratio in series [4] was found to be 60%. Moreover, in series [6], the viability at 100 molar ratio was greater than 80%. For the same compound, the EBV early antigen induction (% of TPA control) in the series with Raji [7] was determined as 62.8%. For the same compound, in the series on Raji [8], the EBV early antigen induction relative to TPA was found to be 100%.
On to `CC1=C2CC/C(C=O)=C/CC[C@]3(C)O[C@H]3CC/C(C)=C/[C@@H]2OC1=O`, for which, in series [1], the viability at 10 molar ratio is greater than 80%. Further, the figures for the EBV early antigen induction (% of TPA-only control) in the series with Raji [2] and in the series with Raji [5] were 81.3% and 12.7%, respectively. The viability at 500 molar ratio in series [3] was greater than 80%. Moreover, the viability at 1000 molar ratio in series [4] is 60%. For the same compound, the viability at 100 molar ratio in series [6] was greater than 80%. Also, in the series on Raji [7], the EBV early antigen induction (% of TPA control) turned out to be 60.8%. For the same compound, the EBV early antigen induction relative to TPA in the series with Raji [8] was 96%.
